According to ChEMBL document CHEMBL2434847, “Design, synthesis, and structure-activity relationships of novel 6,7-disubstituted-4-phenoxyquinoline derivatives as potential antitumor agents” (Eur J Med Chem, 2013):
pIC50: −log10 of the molar value.

What was measured:
[1] = target: Platelet-derived growth factor receptor beta (Homo sapiens, UniProt P09619); assay: Inhibition of PDGFRbeta (unknown origin) using poly (Glu, Tyr) (4:1) as substrate after 30 mins by spectrophotometric analysis
[2] = test system: HT-29; assay: Ratio of foretinib IC50 to compound IC50 for human HT-29 cells; type: functional
[3] = target: Hepatocyte growth factor receptor (Homo sapiens, UniProt P08581); assay: Inhibition of c-MET (unknown origin) using poly (Glu, Tyr) (4:1) as substrate after 30 mins by spectrophotometric analysis
[4] = Cytotoxicity against human H460 cells after 72 hrs by MTT assay; settings: NCI-H460, 72 h
[5] = target: Vascular endothelial growth factor receptor 2 (Homo sapiens, UniProt P35968); assay: Inhibition of VEGFR2 (unknown origin) using poly (Glu, Tyr) (4:1) as substrate after 30 mins by spectrophotometric analysis
[6] = Ratio of foretinib IC50 to compound IC50 for human H460 cells; type: functional
[7] = target: Epidermal growth factor receptor (Homo sapiens, UniProt P00533); assay: Inhibition of EGFR (unknown origin) using poly (Glu, Tyr) (4:1) as substrate after 30 mins by spectrophotometric analysis
[8] = test system: A549; assay: Cytotoxicity against human A549 cells after 72 hrs by MTT assay; type: functional, cell-based; settings: A549, 72 h
Outline: (§1)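 Cells grown in MEM with 10% FBS; about 4 × 10³ cells per well, preincubated 24 h at 37 °C in 5% CO₂, then exposed to compound for 72 h. Each line tested three times; IC50 is mean of three determinations.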

[9] = test system: U-87 MG; assay: Ratio of foretinib IC50 to compound IC50 for human U87MG cells; type: functional, U-87MG ATCC
[10] = test system: MKN-45; assay: Cytotoxicity against human MKN45 cells after 72 hrs by MTT assay; settings: MKN-45, 72 h
[11] = Cytotoxicity against human U87MG cells after 72 hrs by MTT assay; type: functional, cell-based, U-87MG ATCC; settings: U-87 MG; outline: as §1
[12] = target: Mast/stem cell growth factor receptor Kit (Homo sapiens, UniProt P10721); assay: Inhibition of c-KIT (unknown origin) using poly (Glu, Tyr) (4:1) as substrate after 30 mins by spectrophotometric analysis
[13] = target: T1, Receptor-type tyrosine-protein kinase FLT3 (Homo sapiens, UniProt P36888); assay: Inhibition of FLT3 (unknown origin) using poly (Glu, Tyr) (4:1) as substrate after 30 mins by spectrophotometric analysis
T1 sequence (P36888 whole entry): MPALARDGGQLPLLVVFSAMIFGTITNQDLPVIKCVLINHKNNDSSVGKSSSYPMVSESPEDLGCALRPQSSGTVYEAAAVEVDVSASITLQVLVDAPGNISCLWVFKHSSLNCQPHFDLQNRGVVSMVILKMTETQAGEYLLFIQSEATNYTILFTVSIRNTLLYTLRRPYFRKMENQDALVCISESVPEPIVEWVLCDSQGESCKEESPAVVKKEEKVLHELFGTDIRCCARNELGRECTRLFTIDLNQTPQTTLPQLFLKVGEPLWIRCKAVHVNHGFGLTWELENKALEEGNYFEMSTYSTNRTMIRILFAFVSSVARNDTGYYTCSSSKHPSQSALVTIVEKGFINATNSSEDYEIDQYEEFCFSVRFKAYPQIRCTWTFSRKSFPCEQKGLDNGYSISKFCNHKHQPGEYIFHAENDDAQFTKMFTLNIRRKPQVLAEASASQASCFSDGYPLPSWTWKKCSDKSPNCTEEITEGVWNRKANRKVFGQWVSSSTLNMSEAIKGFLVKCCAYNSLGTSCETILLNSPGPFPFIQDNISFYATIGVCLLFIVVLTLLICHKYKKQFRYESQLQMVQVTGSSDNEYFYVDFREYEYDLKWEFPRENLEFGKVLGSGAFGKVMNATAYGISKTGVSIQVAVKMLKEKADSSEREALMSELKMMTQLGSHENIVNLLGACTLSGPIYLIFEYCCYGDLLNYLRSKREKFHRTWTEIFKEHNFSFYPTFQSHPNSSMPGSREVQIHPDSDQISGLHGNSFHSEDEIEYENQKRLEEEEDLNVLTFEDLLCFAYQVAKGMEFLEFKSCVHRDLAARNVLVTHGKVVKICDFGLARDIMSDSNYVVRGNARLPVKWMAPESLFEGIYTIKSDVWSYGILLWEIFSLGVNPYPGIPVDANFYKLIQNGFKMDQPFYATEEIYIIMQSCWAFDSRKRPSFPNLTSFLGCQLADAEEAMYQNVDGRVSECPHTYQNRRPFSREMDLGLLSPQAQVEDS

[14] = test system: HT-29; assay: Cytotoxicity against human HT-29 cells after 72 hrs by MTT assay; settings: HT-29, 72 h

Epidermal growth factor receptor, sequence (P00533 whole entry): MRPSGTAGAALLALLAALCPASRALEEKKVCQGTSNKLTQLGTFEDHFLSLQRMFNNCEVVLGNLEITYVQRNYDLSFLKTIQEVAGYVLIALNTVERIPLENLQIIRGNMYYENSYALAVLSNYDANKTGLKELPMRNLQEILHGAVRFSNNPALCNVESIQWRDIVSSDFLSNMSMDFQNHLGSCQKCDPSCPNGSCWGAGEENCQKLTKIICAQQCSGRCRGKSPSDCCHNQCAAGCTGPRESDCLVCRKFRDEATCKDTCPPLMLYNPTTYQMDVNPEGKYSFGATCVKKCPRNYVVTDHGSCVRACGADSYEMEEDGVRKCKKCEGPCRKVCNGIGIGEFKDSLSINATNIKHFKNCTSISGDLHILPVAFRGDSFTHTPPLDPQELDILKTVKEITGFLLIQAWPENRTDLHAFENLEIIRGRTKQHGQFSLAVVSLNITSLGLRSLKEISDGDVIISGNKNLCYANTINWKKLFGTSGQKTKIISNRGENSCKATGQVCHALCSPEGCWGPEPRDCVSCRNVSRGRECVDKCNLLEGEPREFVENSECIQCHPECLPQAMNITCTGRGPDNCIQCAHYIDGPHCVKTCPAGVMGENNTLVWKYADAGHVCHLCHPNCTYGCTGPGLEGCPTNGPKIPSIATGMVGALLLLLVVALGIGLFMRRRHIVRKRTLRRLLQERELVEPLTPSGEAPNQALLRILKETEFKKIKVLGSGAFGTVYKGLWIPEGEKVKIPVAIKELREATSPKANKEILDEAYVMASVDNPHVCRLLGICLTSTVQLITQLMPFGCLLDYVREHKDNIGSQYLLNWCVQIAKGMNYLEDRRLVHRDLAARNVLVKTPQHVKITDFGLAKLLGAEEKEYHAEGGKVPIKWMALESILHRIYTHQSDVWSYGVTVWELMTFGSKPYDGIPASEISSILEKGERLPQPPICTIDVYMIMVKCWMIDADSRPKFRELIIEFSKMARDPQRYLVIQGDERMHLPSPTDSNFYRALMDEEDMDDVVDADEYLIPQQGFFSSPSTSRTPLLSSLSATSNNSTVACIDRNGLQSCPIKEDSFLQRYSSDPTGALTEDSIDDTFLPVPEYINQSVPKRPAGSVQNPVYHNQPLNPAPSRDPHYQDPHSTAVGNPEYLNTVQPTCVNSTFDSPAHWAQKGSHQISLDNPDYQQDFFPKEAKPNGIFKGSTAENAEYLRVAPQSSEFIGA
Vascular endothelial growth factor receptor 2, sequence (P35968 whole entry): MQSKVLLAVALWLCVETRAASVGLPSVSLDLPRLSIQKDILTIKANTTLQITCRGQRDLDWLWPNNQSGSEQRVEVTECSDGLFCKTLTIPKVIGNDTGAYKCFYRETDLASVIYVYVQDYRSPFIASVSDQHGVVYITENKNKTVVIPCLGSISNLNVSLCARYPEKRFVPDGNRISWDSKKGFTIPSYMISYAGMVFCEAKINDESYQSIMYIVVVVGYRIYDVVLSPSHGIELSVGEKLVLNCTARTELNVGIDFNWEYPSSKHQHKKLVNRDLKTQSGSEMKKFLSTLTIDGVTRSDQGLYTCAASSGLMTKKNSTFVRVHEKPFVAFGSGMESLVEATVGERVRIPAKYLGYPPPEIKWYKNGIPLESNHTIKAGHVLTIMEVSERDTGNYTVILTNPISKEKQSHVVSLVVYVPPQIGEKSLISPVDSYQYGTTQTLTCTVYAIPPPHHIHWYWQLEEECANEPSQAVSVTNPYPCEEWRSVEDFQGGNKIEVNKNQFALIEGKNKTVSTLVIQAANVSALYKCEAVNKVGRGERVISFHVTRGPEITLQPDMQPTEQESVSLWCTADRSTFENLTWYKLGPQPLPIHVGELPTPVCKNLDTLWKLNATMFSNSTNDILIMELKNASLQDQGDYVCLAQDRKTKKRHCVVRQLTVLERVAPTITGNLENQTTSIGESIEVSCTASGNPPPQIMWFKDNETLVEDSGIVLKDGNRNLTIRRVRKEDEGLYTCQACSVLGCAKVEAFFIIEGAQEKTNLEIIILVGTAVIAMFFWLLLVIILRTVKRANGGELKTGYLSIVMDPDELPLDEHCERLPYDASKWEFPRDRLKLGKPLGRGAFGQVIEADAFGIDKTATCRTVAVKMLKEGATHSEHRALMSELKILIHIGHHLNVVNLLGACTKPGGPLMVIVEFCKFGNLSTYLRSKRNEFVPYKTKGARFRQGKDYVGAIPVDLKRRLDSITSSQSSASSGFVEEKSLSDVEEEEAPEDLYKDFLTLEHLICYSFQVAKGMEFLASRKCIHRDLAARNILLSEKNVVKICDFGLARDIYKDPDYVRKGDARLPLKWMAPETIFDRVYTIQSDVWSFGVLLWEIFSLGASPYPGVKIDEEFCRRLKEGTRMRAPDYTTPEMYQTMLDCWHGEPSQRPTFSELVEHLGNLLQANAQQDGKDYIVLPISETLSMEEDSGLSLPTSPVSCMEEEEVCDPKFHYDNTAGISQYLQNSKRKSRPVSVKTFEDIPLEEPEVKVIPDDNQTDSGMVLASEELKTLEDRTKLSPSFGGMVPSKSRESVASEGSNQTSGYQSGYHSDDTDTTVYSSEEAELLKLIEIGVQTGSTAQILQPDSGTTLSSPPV
Mast/stem cell growth factor receptor Kit, sequence (P10721 whole entry): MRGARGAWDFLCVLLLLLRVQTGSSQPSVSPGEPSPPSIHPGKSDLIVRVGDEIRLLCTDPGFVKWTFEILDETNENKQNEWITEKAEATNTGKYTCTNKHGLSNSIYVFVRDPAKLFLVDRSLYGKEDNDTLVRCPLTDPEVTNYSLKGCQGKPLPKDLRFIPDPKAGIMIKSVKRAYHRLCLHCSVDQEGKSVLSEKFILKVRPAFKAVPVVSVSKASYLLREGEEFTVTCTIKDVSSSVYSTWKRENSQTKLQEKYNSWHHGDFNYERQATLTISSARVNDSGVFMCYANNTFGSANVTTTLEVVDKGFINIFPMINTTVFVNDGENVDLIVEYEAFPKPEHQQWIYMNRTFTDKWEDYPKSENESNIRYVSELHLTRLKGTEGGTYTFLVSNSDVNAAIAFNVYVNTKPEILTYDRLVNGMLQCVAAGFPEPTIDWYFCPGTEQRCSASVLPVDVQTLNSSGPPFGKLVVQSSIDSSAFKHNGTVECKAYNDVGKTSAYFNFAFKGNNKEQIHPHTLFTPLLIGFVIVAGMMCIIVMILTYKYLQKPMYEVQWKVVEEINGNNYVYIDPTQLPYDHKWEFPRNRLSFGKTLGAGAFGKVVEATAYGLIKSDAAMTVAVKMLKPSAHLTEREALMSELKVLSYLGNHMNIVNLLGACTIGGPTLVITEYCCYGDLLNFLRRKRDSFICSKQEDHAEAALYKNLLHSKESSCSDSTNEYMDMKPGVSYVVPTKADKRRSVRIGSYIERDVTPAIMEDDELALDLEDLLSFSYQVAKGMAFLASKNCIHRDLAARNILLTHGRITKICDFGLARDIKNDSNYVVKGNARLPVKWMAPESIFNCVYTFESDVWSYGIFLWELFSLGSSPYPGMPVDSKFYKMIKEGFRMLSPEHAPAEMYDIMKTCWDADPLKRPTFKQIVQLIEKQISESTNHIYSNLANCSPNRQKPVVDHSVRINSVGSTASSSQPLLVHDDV
Hepatocyte growth factor receptor, sequence (P08581 whole entry): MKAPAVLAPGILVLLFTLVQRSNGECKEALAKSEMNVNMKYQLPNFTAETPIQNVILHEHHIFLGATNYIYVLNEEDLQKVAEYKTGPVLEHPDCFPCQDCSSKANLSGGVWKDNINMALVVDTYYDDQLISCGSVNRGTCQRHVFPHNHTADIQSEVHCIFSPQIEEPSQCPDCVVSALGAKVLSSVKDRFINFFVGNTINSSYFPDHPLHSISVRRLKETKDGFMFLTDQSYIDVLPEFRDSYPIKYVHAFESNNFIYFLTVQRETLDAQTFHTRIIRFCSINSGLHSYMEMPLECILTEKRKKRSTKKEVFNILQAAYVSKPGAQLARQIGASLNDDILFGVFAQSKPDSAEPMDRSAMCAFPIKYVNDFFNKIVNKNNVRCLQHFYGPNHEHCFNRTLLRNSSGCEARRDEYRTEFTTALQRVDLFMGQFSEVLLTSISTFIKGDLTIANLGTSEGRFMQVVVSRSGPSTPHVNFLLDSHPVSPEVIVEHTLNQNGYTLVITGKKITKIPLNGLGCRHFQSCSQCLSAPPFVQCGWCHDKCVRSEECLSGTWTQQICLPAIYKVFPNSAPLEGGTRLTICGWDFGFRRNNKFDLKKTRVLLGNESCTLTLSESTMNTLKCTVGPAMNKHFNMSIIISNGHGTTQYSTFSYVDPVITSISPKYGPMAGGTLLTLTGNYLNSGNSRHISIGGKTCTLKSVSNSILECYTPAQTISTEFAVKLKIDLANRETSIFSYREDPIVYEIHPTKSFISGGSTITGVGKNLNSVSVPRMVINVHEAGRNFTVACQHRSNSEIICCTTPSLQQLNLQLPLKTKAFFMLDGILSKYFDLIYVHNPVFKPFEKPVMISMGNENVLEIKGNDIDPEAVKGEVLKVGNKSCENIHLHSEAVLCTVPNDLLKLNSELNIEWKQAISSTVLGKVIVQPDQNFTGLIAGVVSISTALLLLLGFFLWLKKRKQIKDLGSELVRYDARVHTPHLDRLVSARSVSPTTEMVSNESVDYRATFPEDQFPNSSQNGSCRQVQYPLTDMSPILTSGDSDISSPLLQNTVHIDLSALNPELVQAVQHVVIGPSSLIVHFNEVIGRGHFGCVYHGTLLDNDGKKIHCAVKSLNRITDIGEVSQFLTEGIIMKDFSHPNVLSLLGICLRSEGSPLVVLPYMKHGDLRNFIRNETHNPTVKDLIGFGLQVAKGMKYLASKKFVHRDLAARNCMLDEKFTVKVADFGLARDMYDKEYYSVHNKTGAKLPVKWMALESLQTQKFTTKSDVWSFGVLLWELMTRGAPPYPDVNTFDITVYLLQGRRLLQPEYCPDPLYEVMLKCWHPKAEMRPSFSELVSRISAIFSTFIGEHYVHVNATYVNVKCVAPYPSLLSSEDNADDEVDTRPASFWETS

- pIC50 [1]: 8.85
- pIC50 [3]: 8.86
- pIC50 [5]: 6.27
- pIC50 [7]: 7.05
- pIC50 [12]: 6.35
- pIC50 [13]: 8.97
SMILES: COc1cc2c(Oc3ccc(NC(=O)c4cc(-c5ccc(C)cc5)ccn4)cc3F)ccnc2cc1OCCCN1CCN(C)CC1
- Ratio IC50 [2]: 7.3
- pIC50 [4]: 7.43
- Ratio IC50 [6]: 5.8
- pIC50 [8]: 7.00
- Ratio IC50 [9]: 1.2
- pIC50 [10]: 7.14
- pIC50 [11]: 6.09
- pIC50 [14]: 7.59
